Source: the M2OR odorant receptor database

Legend:
Details in all cases: stereoisomer not certain
OR13H1 (Homo sapiens) = biological target: T1, OR13H1 (Homo sapiens) (UniProt Q8NG92)
T1 sequence (whole entry): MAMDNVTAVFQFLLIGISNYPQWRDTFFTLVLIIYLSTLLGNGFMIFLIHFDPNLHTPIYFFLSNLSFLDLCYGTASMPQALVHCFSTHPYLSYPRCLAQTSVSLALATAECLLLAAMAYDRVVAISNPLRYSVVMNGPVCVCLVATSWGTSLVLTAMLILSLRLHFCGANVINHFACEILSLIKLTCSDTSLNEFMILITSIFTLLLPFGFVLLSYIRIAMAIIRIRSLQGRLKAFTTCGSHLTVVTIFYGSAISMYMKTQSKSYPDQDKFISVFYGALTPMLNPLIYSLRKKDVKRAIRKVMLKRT
Summary of the method: (§1)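 Whether a receptor–molecule pair is responsive (active) rests on the original authors' judgment that its measured signal was statistically different from baseline. Pairs without that judgment are non-responsive (inactive). Sources used varied assay methods, commonly transient luciferase assays in mammalian cell lines.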

OR13J1 (Homo sapiens) = biological target: T2, OR13J1 (Homo sapiens) (UniProt Q8NGT2)
T2 sequence (whole entry): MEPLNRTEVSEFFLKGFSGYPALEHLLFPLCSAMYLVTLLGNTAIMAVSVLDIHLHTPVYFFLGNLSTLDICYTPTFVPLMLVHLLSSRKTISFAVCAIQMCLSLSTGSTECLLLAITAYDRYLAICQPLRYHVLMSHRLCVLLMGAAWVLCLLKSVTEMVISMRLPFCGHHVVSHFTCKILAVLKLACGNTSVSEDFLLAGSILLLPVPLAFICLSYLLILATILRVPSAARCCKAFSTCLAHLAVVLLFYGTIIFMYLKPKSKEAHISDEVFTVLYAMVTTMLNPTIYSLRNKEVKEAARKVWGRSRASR
Summary of the method: as §1

OR14A16 (Homo sapiens) = biological target: T3, OR14A16 (Homo sapiens) (UniProt Q8NHC5)
T3 sequence (whole entry): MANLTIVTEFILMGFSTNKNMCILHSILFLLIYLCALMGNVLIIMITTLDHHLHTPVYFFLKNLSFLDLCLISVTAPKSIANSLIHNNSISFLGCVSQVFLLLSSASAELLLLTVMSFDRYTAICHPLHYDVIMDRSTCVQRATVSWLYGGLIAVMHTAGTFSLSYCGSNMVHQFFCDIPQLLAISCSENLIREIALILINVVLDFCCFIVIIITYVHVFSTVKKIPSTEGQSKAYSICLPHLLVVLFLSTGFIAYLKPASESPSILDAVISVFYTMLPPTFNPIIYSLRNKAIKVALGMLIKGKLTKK
Summary of the method: as §1

OR14A2 (Homo sapiens) = biological target: T4, OR14A2 (Homo sapiens) (UniProt Q96R54)
T4 sequence (whole entry): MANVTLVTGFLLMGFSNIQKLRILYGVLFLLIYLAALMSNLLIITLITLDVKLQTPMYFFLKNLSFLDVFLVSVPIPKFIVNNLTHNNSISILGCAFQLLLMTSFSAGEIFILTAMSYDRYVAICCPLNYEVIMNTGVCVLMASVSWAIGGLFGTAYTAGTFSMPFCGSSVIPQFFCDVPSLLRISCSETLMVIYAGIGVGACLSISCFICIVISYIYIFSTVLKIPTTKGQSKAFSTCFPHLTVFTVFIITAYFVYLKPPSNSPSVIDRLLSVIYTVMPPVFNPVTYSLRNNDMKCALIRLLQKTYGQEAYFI
Summary of the method: as §1

OR14C36 (Homo sapiens) = biological target: T5, OR14C36 (Homo sapiens) (UniProt Q8NHC7)
T5 sequence (whole entry): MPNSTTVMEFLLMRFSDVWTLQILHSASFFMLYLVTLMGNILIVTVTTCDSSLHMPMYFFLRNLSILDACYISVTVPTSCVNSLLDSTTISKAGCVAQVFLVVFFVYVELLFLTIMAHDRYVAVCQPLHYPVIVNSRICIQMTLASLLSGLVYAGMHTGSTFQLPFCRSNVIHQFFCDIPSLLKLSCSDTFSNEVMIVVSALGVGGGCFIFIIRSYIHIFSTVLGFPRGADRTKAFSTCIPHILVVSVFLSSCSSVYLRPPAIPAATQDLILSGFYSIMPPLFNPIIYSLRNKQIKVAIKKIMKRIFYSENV
Summary of the method: as §1

OR14I1 (Homo sapiens) = biological target: T6, OR14I1 (Homo sapiens) (UniProt A6ND48)
T6 sequence (whole entry): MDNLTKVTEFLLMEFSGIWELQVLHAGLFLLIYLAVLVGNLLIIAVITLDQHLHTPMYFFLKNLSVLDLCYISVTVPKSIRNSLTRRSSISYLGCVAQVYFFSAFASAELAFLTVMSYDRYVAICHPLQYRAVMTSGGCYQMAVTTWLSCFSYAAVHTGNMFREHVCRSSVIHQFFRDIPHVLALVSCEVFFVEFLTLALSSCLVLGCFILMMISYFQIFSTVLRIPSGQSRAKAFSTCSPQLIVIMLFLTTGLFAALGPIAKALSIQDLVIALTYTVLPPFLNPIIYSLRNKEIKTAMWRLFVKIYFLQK
Summary of the method: as §1

OR14J1 (Homo sapiens) = biological target: T7, OR14J1 (Homo sapiens) (UniProt Q9UGF5)
T7 sequence (whole entry): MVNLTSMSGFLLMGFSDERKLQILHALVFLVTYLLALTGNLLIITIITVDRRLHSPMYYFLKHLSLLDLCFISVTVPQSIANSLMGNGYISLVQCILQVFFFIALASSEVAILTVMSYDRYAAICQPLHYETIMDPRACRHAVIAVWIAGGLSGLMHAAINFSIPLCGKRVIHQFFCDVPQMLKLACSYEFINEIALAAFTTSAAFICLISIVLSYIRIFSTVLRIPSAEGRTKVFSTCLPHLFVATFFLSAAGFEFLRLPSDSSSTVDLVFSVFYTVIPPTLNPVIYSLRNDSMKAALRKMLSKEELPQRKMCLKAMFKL
Summary of the method: as §1

OR14K1 (Homo sapiens) = biological target: T8, OR14K1 (Homo sapiens) (UniProt Q8NGZ2)
T8 sequence (whole entry): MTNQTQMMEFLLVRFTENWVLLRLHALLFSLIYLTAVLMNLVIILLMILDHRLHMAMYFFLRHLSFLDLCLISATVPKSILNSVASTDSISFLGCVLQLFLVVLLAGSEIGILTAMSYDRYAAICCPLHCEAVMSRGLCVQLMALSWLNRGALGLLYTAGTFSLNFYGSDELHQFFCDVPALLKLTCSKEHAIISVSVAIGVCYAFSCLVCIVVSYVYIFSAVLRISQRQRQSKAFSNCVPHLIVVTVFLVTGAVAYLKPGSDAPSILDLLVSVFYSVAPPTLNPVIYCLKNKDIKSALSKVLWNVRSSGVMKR
Summary of the method: as §1

OR1A1 (Homo sapiens) = biological target: T9, OR1A1 (Homo sapiens) (UniProt Q9P1Q5)
T9 sequence (whole entry): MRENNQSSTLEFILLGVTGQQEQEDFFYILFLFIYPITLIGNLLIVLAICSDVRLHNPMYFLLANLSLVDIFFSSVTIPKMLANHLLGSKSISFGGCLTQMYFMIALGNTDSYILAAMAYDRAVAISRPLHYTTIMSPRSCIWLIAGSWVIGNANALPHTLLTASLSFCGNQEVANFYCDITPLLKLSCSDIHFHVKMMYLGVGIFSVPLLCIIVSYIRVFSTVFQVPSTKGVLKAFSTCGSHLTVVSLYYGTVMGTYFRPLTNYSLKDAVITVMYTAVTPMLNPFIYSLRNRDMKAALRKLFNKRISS
Summary of the method: as §1
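Also: active if original authors judged signal statistically different from baseline.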

CC1=C(O)C(=O)OC1C (stereo not given)
odorant receptor agonist call (OR13H1 (Homo sapiens)): inactive | odorant receptor agonist call (OR13J1 (Homo sapiens)): inactive | odorant receptor agonist call (OR14A16 (Homo sapiens)): inactive | odorant receptor agonist call (OR14A2 (Homo sapiens)): inactive | odorant receptor agonist call (OR14C36 (Homo sapiens)): inactive | odorant receptor agonist call (OR14I1 (Homo sapiens)): inactive | odorant receptor agonist call (OR14J1 (Homo sapiens)): inactive | odorant receptor agonist call (OR14K1 (Homo sapiens)): inactive | odorant receptor agonist call (OR1A1 (Homo sapiens)): inactive

CCCCCC(S)C(C)CO (stereo not given)
odorant receptor agonist call (OR13H1 (Homo sapiens)): inactive | odorant receptor agonist call (OR13J1 (Homo sapiens)): inactive | odorant receptor agonist call (OR14A16 (Homo sapiens)): inactive | odorant receptor agonist call (OR14A2 (Homo sapiens)): inactive | odorant receptor agonist call (OR14C36 (Homo sapiens)): inactive | odorant receptor agonist call (OR14I1 (Homo sapiens)): inactive | odorant receptor agonist call (OR14J1 (Homo sapiens)): inactive | odorant receptor agonist call (OR14K1 (Homo sapiens)): inactive | odorant receptor agonist call (OR1A1 (Homo sapiens)): inactive

Cc1cccc(O)c1
odorant receptor agonist call (OR1A1 (Homo sapiens)): inactive

C=C(C)c1ccc(C)cc1
odorant receptor agonist call (OR1A1 (Homo sapiens)): inactive

C=C(C)C1CC=C(C)CC1 (stereo not given)
odorant receptor agonist call (OR1A1 (Homo sapiens)): active

C=CC(=O)CC
odorant receptor agonist call (OR1A1 (Homo sapiens)): inactive

CC1=CCC(C(C)C)C=C1 (stereo not given)
odorant receptor agonist call (OR1A1 (Homo sapiens)): inactive

CCCCCCC=CCCC=O
odorant receptor agonist call (OR13H1 (Homo sapiens)): inactive | odorant receptor agonist call (OR13J1 (Homo sapiens)): inactive | odorant receptor agonist call (OR14A16 (Homo sapiens)): inactive | odorant receptor agonist call (OR14A2 (Homo sapiens)): inactive | odorant receptor agonist call (OR14C36 (Homo sapiens)): inactive | odorant receptor agonist call (OR14I1 (Homo sapiens)): inactive | odorant receptor agonist call (OR14J1 (Homo sapiens)): inactive | odorant receptor agonist call (OR14K1 (Homo sapiens)): inactive | odorant receptor agonist call (OR1A1 (Homo sapiens)): inactive

CC1=C(O)C(=O)C(C)O1 (stereo not given)
odorant receptor agonist call (OR13H1 (Homo sapiens)): inactive | odorant receptor agonist call (OR13J1 (Homo sapiens)): inactive | odorant receptor agonist call (OR14A16 (Homo sapiens)): inactive | odorant receptor agonist call (OR14A2 (Homo sapiens)): inactive | odorant receptor agonist call (OR14C36 (Homo sapiens)): inactive | odorant receptor agonist call (OR14I1 (Homo sapiens)): inactive | odorant receptor agonist call (OR14J1 (Homo sapiens)): inactive | odorant receptor agonist call (OR14K1 (Homo sapiens)): inactive | odorant receptor agonist call (OR1A1 (Homo sapiens)): inactive

SCc1cccs1
odorant receptor agonist call (OR1A1 (Homo sapiens)): inactive

CCCCC(S)C(C)CO (stereo not given)
odorant receptor agonist call (OR13H1 (Homo sapiens)): inactive | odorant receptor agonist call (OR13J1 (Homo sapiens)): inactive | odorant receptor agonist call (OR14A16 (Homo sapiens)): inactive | odorant receptor agonist call (OR14A2 (Homo sapiens)): inactive | odorant receptor agonist call (OR14C36 (Homo sapiens)): inactive | odorant receptor agonist call (OR14I1 (Homo sapiens)): inactive | odorant receptor agonist call (OR14J1 (Homo sapiens)): inactive | odorant receptor agonist call (OR14K1 (Homo sapiens)): inactive | odorant receptor agonist call (OR1A1 (Homo sapiens)): inactive

CCCCCCCCC(=O)O
odorant receptor agonist call (OR1A1 (Homo sapiens)): inactive

CCc1cnccn1
odorant receptor agonist call (OR1A1 (Homo sapiens)): inactive

CC(=O)c1c(C)c([N+](=O)[O-])c(C(C)(C)C)c([N+](=O)[O-])c1C
odorant receptor agonist call (OR13H1 (Homo sapiens)): inactive | odorant receptor agonist call (OR13J1 (Homo sapiens)): inactive | odorant receptor agonist call (OR14A16 (Homo sapiens)): inactive | odorant receptor agonist call (OR14A2 (Homo sapiens)): inactive | odorant receptor agonist call (OR14C36 (Homo sapiens)): inactive | odorant receptor agonist call (OR14I1 (Homo sapiens)): inactive | odorant receptor agonist call (OR14J1 (Homo sapiens)): inactive | odorant receptor agonist call (OR14K1 (Homo sapiens)): inactive | odorant receptor agonist call (OR1A1 (Homo sapiens)): inactive

CCCCCC(=O)C(C)C(C)=O (stereo not given)
odorant receptor agonist call (OR13H1 (Homo sapiens)): inactive | odorant receptor agonist call (OR13J1 (Homo sapiens)): inactive | odorant receptor agonist call (OR14A16 (Homo sapiens)): inactive | odorant receptor agonist call (OR14A2 (Homo sapiens)): inactive | odorant receptor agonist call (OR14C36 (Homo sapiens)): inactive | odorant receptor agonist call (OR14I1 (Homo sapiens)): inactive | odorant receptor agonist call (OR14J1 (Homo sapiens)): inactive | odorant receptor agonist call (OR14K1 (Homo sapiens)): inactive | odorant receptor agonist call (OR1A1 (Homo sapiens)): active

CCCC(S)CCOC(C)=O (stereo not given)
odorant receptor agonist call (OR13H1 (Homo sapiens)): inactive | odorant receptor agonist call (OR13J1 (Homo sapiens)): inactive | odorant receptor agonist call (OR14A16 (Homo sapiens)): inactive | odorant receptor agonist call (OR14A2 (Homo sapiens)): inactive | odorant receptor agonist call (OR14C36 (Homo sapiens)): inactive | odorant receptor agonist call (OR14I1 (Homo sapiens)): inactive | odorant receptor agonist call (OR14J1 (Homo sapiens)): inactive | odorant receptor agonist call (OR14K1 (Homo sapiens)): inactive | odorant receptor agonist call (OR1A1 (Homo sapiens)): active

CCC(S)C(C)CO (stereo not given)
odorant receptor agonist call (OR13H1 (Homo sapiens)): inactive | odorant receptor agonist call (OR13J1 (Homo sapiens)): inactive | odorant receptor agonist call (OR14A16 (Homo sapiens)): inactive | odorant receptor agonist call (OR14A2 (Homo sapiens)): inactive | odorant receptor agonist call (OR14C36 (Homo sapiens)): inactive | odorant receptor agonist call (OR14I1 (Homo sapiens)): inactive | odorant receptor agonist call (OR14J1 (Homo sapiens)): inactive | odorant receptor agonist call (OR14K1 (Homo sapiens)): inactive | odorant receptor agonist call (OR1A1 (Homo sapiens)): inactive

CCCCCO
odorant receptor agonist call (OR1A1 (Homo sapiens)): inactive

CCCCCCOC(C)=O
odorant receptor agonist call (OR1A1 (Homo sapiens)): inactive

CC1=NC(C)C(C)S1 (stereo not given)
odorant receptor agonist call (OR13H1 (Homo sapiens)): inactive | odorant receptor agonist call (OR13J1 (Homo sapiens)): inactive | odorant receptor agonist call (OR14A16 (Homo sapiens)): inactive | odorant receptor agonist call (OR14A2 (Homo sapiens)): inactive | odorant receptor agonist call (OR14C36 (Homo sapiens)): inactive | odorant receptor agonist call (OR14I1 (Homo sapiens)): inactive | odorant receptor agonist call (OR14J1 (Homo sapiens)): inactive | odorant receptor agonist call (OR14K1 (Homo sapiens)): inactive | odorant receptor agonist call (OR1A1 (Homo sapiens)): inactive
